Test [1] has as its target T1, Kappa-type opioid receptor (Homo sapiens, UniProt P41145). Description: Inhibition of [3H]diprenorphine binding to human KOR expressed in CHO cells. Format: cell-based. An outline of the steps: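 Affinity: membranes from CHO cells stably transfected with human κ-opioid receptor; competitive inhibition of [3H]diprenorphine binding; Ki values; mean of at least three independent experiments, each in duplicate.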

Test [2] concerns the target T1, Kappa-type opioid receptor. Briefly: Enhancement of [35S]GTP-gamma-S binding to human KOR expressed in CHO cells. The test is classed as functional, cell-based. On the technique in general: GTPγS resists hydrolysis and so accumulates on activated G proteins.
Test [3] has as its target T1, Kappa-type opioid receptor. Briefly: Enhancement of [35S]GTP-gamma-S binding to human KOR expressed in CHO cells relative to U50,488H at 10 uM. Format: functional, cell-based.
Test [4] has as its target T1, Kappa-type opioid receptor. Briefly: Enhancement of [35S]GTP-gamma-S binding to human KOR expressed in CHO cells relative to U50,488H. The test is classed as functional, cell-based.

From ChEMBL document CHEMBL1149338, “Synthesis and in vitro evaluation of salvinorin A analogues: effect of configuration at C(2) and substitution at C(18)” (Bioorg Med Chem Lett, 2006) come the findings set out here.

T1 sequence (P41145 whole entry): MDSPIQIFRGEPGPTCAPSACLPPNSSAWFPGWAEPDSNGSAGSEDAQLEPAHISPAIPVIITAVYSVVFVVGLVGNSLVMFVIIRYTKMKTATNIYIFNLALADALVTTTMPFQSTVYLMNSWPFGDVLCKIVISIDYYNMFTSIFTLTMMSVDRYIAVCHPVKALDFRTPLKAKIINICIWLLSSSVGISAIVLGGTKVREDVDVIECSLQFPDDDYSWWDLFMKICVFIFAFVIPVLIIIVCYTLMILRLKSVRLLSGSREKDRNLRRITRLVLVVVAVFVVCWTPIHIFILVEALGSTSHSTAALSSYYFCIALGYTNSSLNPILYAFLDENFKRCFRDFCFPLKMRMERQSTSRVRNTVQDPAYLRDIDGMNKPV

Turning to `CCN[C@H]1C[C@@H](C(=O)OC)[C@]2(C)CC[C@H]3C(=O)O[C@H](c4ccoc4)C[C@]3(C)[C@H]2C1=O`, the Ki in test [1] was 65.2 nM. Further, the EC50 in test [2] stood at 72.8 nM.

In test [1], `CNC(=O)[C@@H]1C[C@H](OC(C)=O)C(=O)[C@H]2[C@@]1(C)CC[C@H]1C(=O)O[C@H](c3ccoc3)C[C@]21C` showed an inhibition constant Ki of 1390 nM. Further, the Efficacy in test [3] came out at 71%.

`CC(=O)O[C@H]1C[C@@H](C(=O)N(C)C)[C@]2(C)CC[C@H]3C(=O)O[C@H](c4ccoc4)C[C@]3(C)[C@H]2C1=O` registered a Ki in test [1] of over 10000 nM.

In the case of `COC(=O)[C@@H]1C[C@H](N(C)C)C(=O)[C@H]2[C@@]1(C)CC[C@H]1C(=O)O[C@H](c3ccoc3)C[C@]21C`, the Ki in test [1] amounted to 168 nM. The EC50 in test [2] turned out to be 240 nM. The Efficacy in test [4] was determined as 110%. As for `COC(=O)[C@@H]1C[C@H](NC(C)C)C(=O)[C@H]2[C@@]1(C)CC[C@H]1C(=O)O[C@H](c3ccoc3)C[C@]21C`, the Ki in test [1] was found to be 17.6 nM. Besides, in test [2], the concentration for a half-maximal effect (EC50) came out at 18.9 nM. Turning to `CC(=O)O[C@H]1C[C@@H](CO)[C@]2(C)CC(=O)[C@@H]3CO[C@H](c4ccoc4)CC3(C)[C@H]2C1=O` (stereo partly drawn), in test [1], the Ki was over 10000 nM. In test [1], `CCC(=O)N(CC)[C@H]1C[C@@H](C(=O)OC)[C@]2(C)CC[C@H]3C(=O)O[C@H](c4ccoc4)C[C@]3(C)[C@H]2C1=O` yielded a Ki of 38.1 nM. The EC50 in test [2] amounted to 37.2 nM. In addition, the Efficacy in test [4] is 100%. In test [1], `CC(=O)O[C@H]1C[C@@H](CN(C)C)[C@]2(C)CC(=O)[C@H]3CO[C@H](c4ccoc4)CC3(C)[C@H]2C1=O` (stereo partly drawn) registered an inhibition constant Ki of over 10000 nM. For `COC[C@@H]1C[C@H](OC(C)=O)C(=O)[C@@H]2C3(C)C[C@@H](c4ccoc4)OC[C@H]3C(=O)C[C@@]12C` (stereo partly drawn), in test [1], the inhibition constant Ki is 769 nM. Moreover, the Efficacy in test [3] is 70%. Turning to `CCC(=O)N(C)[C@H]1C[C@@H](C(=O)OC)[C@]2(C)CC[C@H]3C(=O)O[C@H](c4ccoc4)C[C@]3(C)[C@H]2C1=O`, the Ki in test [1] stood at 1.6 nM. Also, the EC50 in test [2] is 0.75 nM. Compound `CCNC[C@@H]1C[C@H](OC(C)=O)C(=O)[C@@H]2C3(C)C[C@@H](c4ccoc4)OC[C@H]3C(=O)C[C@@]12C` (stereo partly drawn) yielded an inhibitory constant (Ki) in test [1] of over 10000 nM. On the same count and under the same terms, the same measure for `CCNC(=O)[C@@H]1C[C@H](OC(C)=O)C(=O)[C@@H]2[C@@]3(C)C[C@@H](c4ccoc4)OC(=O)[C@H]3CC[C@]21C`: over 10000 nM; for `CCO[C@@H]1C[C@@H](C(=O)OC)[C@]2(C)CC[C@H]3C(=O)O[C@H](c4ccoc4)C[C@]3(C)[C@H]2C1=O`: over 10000 nM. `CCN(C(C)=O)[C@@H]1C[C@@H](C(=O)OC)[C@]2(C)CC[C@H]3C(=O)O[C@H](c4ccoc4)C[C@]3(C)[C@H]2C1=O` returned an inhibition constant Ki in test [1] of 240 nM. Also, the concentration giving a half-maximal response (EC50) in test [2] turned out to be 641 nM. For the same compound, in test [4], the Efficacy turned out to be 95%.

The compound `CN[C@H]1C[C@@H](C(=O)OC)[C@]2(C)CC[C@H]3C(=O)O[C@H](c4ccoc4)C[C@]3(C)[C@H]2C1=O` yielded a Ki in test [1] of 328 nM. Further, the 50% effective concentration (EC50) in test [2] was found to be 825 nM. Besides, in test [4], the Efficacy came out at 82%. Regarding `COC(=O)[C@@H]1C[C@H](OC(C)=O)C(=O)[C@@H]2[C@@]3(C)C[C@@H](c4ccoc4)OC(=O)[C@H]3CC[C@]21C`, the Efficacy in test [4] was 88%.

In test [1], `COC(=O)[C@@H]1C[C@@H](NC(C)=O)C(=O)[C@H]2[C@@]1(C)CC[C@H]1C(=O)O[C@H](c3ccoc3)C[C@]21C` displayed a Ki of 332 nM. Also, in test [2], the EC50 turned out to be 339 nM. For `CCC(=O)N[C@H]1C[C@@H](C(=O)OC)[C@]2(C)CC[C@H]3C(=O)O[C@H](c4ccoc4)C[C@]3(C)[C@H]2C1=O`, the inhibition constant (Ki) in test [1] came out at 374 nM. Further, in test [2], the EC50 was found to be 444 nM. The Efficacy in test [4] stood at 109%. `CCCC(=O)O[C@@H]1C[C@@H](C(=O)OC)[C@]2(C)CC[C@H]3C(=O)O[C@H](c4ccoc4)C[C@]3(C)[C@H]2C1=O` had a Ki in test [1] of 665 nM. The compound `CC(=O)O[C@H]1C[C@@H](CO)[C@]2(C)CC(=O)[C@H]3CO[C@H](c4ccoc4)CC3(C)[C@H]2C1=O` (stereo partly drawn) returned a Ki in test [1] of 1000 nM. In test [3], the Efficacy turned out to be 68%. For `COC(=O)[C@@H]1C[C@@H](NC(C)C)C(=O)[C@H]2[C@@]1(C)CC[C@H]1C(=O)O[C@H](c3ccoc3)C[C@]21C`, the inhibitory constant (Ki) in test [1] amounted to 2.3 nM. Further, in test [2], the EC50 was 7.2 nM. On to `COC(=O)[C@@H]1C[C@@H](OC)C(=O)[C@H]2[C@@]1(C)CC[C@H]1C(=O)O[C@H](c3ccoc3)C[C@]21C`, for which the Ki in test [1] was over 10000 nM. `CCC(=O)N[C@@H]1C[C@@H](C(=O)OC)[C@]2(C)CC[C@H]3C(=O)O[C@H](c4ccoc4)C[C@]3(C)[C@H]2C1=O` registered a Ki in test [1] of 117 nM. Besides, the EC50 in test [2] worked out at 718 nM. The Efficacy in test [4] came out at 102%. With `CNC(=O)[C@@H]1C[C@H](OC(C)=O)C(=O)[C@@H]2[C@@]3(C)C[C@@H](c4ccoc4)OC(=O)[C@H]3CC[C@]21C`, the Ki in test [1] is over 1000 nM.

`CNC[C@@H]1C[C@H](OC(C)=O)C(=O)[C@@H]2C3(C)C[C@@H](c4ccoc4)OC[C@H]3C(=O)C[C@@]12C` (stereo partly drawn) came in with a Ki in test [1] of over 10000 nM. Turning to `CC(=O)O[C@H]1C[C@@H](C(=O)N(C)C)[C@]2(C)CC[C@@H]3C(=O)O[C@H](c4ccoc4)C[C@]3(C)[C@H]2C1=O`, the inhibition constant Ki in test [1] is over 10000 nM.

For the compound `CCC(=O)N(C)[C@@H]1C[C@@H](C(=O)OC)[C@]2(C)CC[C@H]3C(=O)O[C@H](c4ccoc4)C[C@]3(C)[C@H]2C1=O`, in test [1], the inhibitory constant (Ki) worked out at 6.9 nM. Also, the concentration for a half-maximal effect (EC50) in test [2] is 12.6 nM. On to `CCNC[C@@H]1C[C@H](OC(C)=O)C(=O)[C@@H]2C3(C)C[C@@H](c4ccoc4)OC[C@@H]3C(=O)C[C@@]12C` (stereo partly drawn), for which the Ki in test [1] was over 10000 nM. The compound `CNC[C@@H]1C[C@H](OC(C)=O)C(=O)[C@@H]2C3(C)C[C@@H](c4ccoc4)OC[C@@H]3C(=O)C[C@@]12C` (stereo partly drawn) registered an inhibition constant Ki in test [1] of over 10000 nM. Regarding `COC(=O)[C@@H]1C[C@@H](N(C)C(C)=O)C(=O)[C@H]2[C@@]1(C)CC[C@H]1C(=O)O[C@H](c3ccoc3)C[C@]21C`, in test [4], the Efficacy was found to be 106%.

`COC(=O)[C@@H]1C[C@H](N(C)C(C)=O)C(=O)[C@H]2[C@@]1(C)CC[C@H]1C(=O)O[C@H](c3ccoc3)C[C@]21C` returned an inhibition constant (Ki) in test [1] of 3.2 nM. The EC50 in test [2] worked out at 2.4 nM. The Efficacy in test [4] worked out at 103%.

The compound `CC(=O)O[C@H]1C[C@@H](CN(C)C)[C@]2(C)CC(=O)[C@@H]3CO[C@H](c4ccoc4)CC3(C)[C@H]2C1=O` (stereo partly drawn) gave a Ki in test [1] of over 10000 nM. `COC(=O)[C@@H]1C[C@@H](N)C(=O)[C@H]2[C@@]1(C)CC[C@H]1C(=O)O[C@H](c3ccoc3)C[C@]21C` yielded a Ki in test [1] of 223 nM. In addition, in test [2], the concentration giving a half-maximal response (EC50) was determined as 1370 nM. Besides, the Efficacy in test [4] is 84%. As for `CCC(=O)O[C@@H]1C[C@@H](C(=O)OC)[C@]2(C)CC[C@H]3C(=O)O[C@H](c4ccoc4)C[C@]3(C)[C@H]2C1=O`, the affinity in test [1], expressed as Ki, was 641 nM.

In the case of `CCNC(=O)[C@@H]1C[C@H](OC(C)=O)C(=O)[C@H]2[C@@]1(C)CC[C@H]1C(=O)O[C@H](c3ccoc3)C[C@]21C`, the inhibition constant Ki in test [1] is over 10000 nM. As for `CCN(C(C)=O)[C@H]1C[C@@H](C(=O)OC)[C@]2(C)CC[C@H]3C(=O)O[C@H](c4ccoc4)C[C@]3(C)[C@H]2C1=O`, the Ki in test [1] amounted to 27.6 nM. In addition, the EC50 in test [2] was determined as 25.2 nM. For the same compound, in test [4], the Efficacy is 104%.

Compound `CCC(=O)N(CC)[C@@H]1C[C@@H](C(=O)OC)[C@]2(C)CC[C@H]3C(=O)O[C@H](c4ccoc4)C[C@]3(C)[C@H]2C1=O` yielded an inhibition constant (Ki) in test [1] of 376 nM. Moreover, in test [2], the EC50 worked out at 857 nM. Further, the Efficacy in test [4] amounted to 96%. For the compound `COC(=O)[C@@H]1C[C@H](NC(C)=O)C(=O)[C@H]2[C@@]1(C)CC[C@H]1C(=O)O[C@H](c3ccoc3)C[C@]21C`, the Ki in test [1] turned out to be 149 nM. In addition, in test [2], the EC50 was determined as 188 nM.

One may read the Ki as the dissociation constant of the complex between target and ligand, obtained from inhibition or displacement. Read a low Ki as tighter binding. For orientation: EC50 means the concentration that produces a half-maximal response.
